Measured values taken from ChEMBL document CHEMBL3286209, “Synthesis and biological activities of novel pleuromutilin derivatives with a substituted thiadiazole moiety as potent drug-resistant bacteria inhibitors” (J Med Chem, 2014).
In brackets after ≈: the same amount, converted by molar mass.

Assays:
Format in all cases: functional
[1] = test system: Streptococcus agalactiae; test: Antibacterial activity against Streptococcus agalactiae after 48 hrs by agar dilution method
Procedure, shortened: (§1)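 Agar dilution per NCCLS on Mueller–Hinton agar; compound in DMSO/water, 2-fold serial dilutions in distilled water, 2 mL dilution mixed into 18 mL hot agar. Clinical isolates from blood slants, adjusted to about 10⁵−10⁶ cfu/mL in 0.90% saline; 10 μL spotted. Incubated 36.5 °C for 48 h; MIC = lowest concentration giving complete growth inhibition. Triplicate runs.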

[2] = test system: Streptococcus agalactiae; test: Antibacterial activity against Streptococcus agalactiae at 160 ug/ml after 24 hrs by Oxford cup assay; conditions: read-out: IZ
Procedure, shortened: (§2)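 Oxford cup diffusion: saline inoculum set by McFarland standard, spread on nutrient agar plates. […] Inhibition zone measured after 24 h at 37 °C; triplicate.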

[3] = test system: Escherichia coli; test: Antibacterial activity against Escherichia coli at 320 ug/ml after 24 hrs by Oxford cup assay; conditions: read-out: IZ; procedure, shortened: as §2
[4] = test system: Escherichia coli; test: Antibacterial activity against Escherichia coli after 48 hrs by agar dilution method; procedure, shortened: as §1
[5] = test system: Staphylococcus epidermidis; test: Antibacterial activity against methicillin-resistant Staphylococcus epidermidis at 320 ug/ml after 24 hrs by Oxford cup assay; conditions: read-out: IZ
Procedure, shortened: (§3)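 Oxford cup diffusion using clinical isolates. Inocula are made in 0.9% saline to a McFarland standard and spread on nutrient agar. […] Inhibition zone diameter is measured after 24 h at 37 °C. Run in triplicate.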

[6] = test system: Staphylococcus epidermidis; test: Antibacterial activity against methicillin-resistant Staphylococcus epidermidis after 48 hrs by agar dilution method
Procedure, shortened: (§4)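 Agar dilution per NCCLS using clinical isolates. Compound DMSO/water solutions are 2-fold serially diluted in water, then mixed 1:10 into hot Mueller–Hinton agar. Inocula come from blood slants, adjusted to about 10⁵−10⁶ cfu/mL in 0.90% saline, and spotted at 10 μL. Plates incubated at 36.5 °C for 48 h. MIC is the lowest concentration giving complete growth inhibition. Run in triplicate at pH 7.40.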

[7] = test system: Staphylococcus aureus; test: Antibacterial activity against methicillin-resistant Staphylococcus aureus at 320 ug/ml after 24 hrs by Oxford cup assay; conditions: read-out: IZ; procedure, shortened: as §3
[8] = test system: Streptococcus agalactiae; test: Antibacterial activity against Streptococcus agalactiae at 320 ug/ml after 24 hrs by Oxford cup assay; conditions: read-out: IZ; procedure, shortened: as §2
[9] = test system: Staphylococcus aureus; test: Antibacterial activity against methicillin-resistant Staphylococcus aureus after 48 hrs by agar dilution method; procedure, shortened: as §4
[10] = test system: Staphylococcus epidermidis; test: Antibacterial activity against methicillin-resistant Staphylococcus epidermidis at 160 ug/ml after 24 hrs by Oxford cup assay; conditions: read-out: IZ; procedure, shortened: as §3
[11] = test system: Escherichia coli; test: Antibacterial activity against Escherichia coli at 160 ug/ml after 24 hrs by Oxford cup assay; conditions: read-out: IZ; procedure, shortened: as §2
[12] = test system: Staphylococcus aureus; test: Antibacterial activity against methicillin-resistant Staphylococcus aureus at 160 ug/ml after 24 hrs by Oxford cup assay; conditions: read-out: IZ; procedure, shortened: as §3

Row | SMILES | MIC [1] | zone of inhibition at 160 µg/mL [2] | zone of inhibition at 320 µg/mL [3] | MIC [4] | zone of inhibition at 320 µg/mL [5] | MIC [6] | zone of inhibition at 320 µg/mL [7] | zone of inhibition at 320 µg/mL [8] | MIC [9] | zone of inhibition at 160 µg/mL [10] | zone of inhibition at 160 µg/mL [11] | zone of inhibition at 160 µg/mL [12]
1 | C=C[C@]1(C)C[C@@H](OC(=O)CSc2nnc(NC(=O)CN3CCN(C)CC3)s2)[C@]2(C)[C@H](C)CC[C@]3(CCC(=O)[C@H]32)[C@@H](C)[C@@H]1O | 8 µg/mL (≈ 12.6 µM) | 11.2 mm | 11.2 mm | 16 µg/mL (≈ 25.2 µM) | 13.1 mm | 4 µg/mL (≈ 6.31 µM) | 12 mm | 12.6 mm | 8 µg/mL (≈ 12.6 µM) | 10.7 mm | 10.6 mm | 11 mm
2 | C=C[C@]1(C)C[C@@H](OC(=O)CSc2nnc(NC(=O)c3ccccc3N)s2)[C@]2(C)[C@H](C)CC[C@]3(CCC(=O)[C@H]32)[C@@H](C)[C@@H]1O | 4 µg/mL (≈ 6.53 µM) | 12.4 mm | 11.3 mm | 16 µg/mL (≈ 26.1 µM) | 15.2 mm | 2 µg/mL (≈ 3.26 µM) | 15.5 mm | 13.8 mm | 4 µg/mL (≈ 6.53 µM) | 12.2 mm | 10.1 mm | 12.9 mm
3 | C=C[C@]1(C)C[C@@H](OC(=O)CSc2nnc(NC(=O)c3ccccc3OC)s2)[C@]2(C)[C@H](C)CC[C@]3(CCC(=O)[C@H]32)[C@@H](C)[C@@H]1O | 4 µg/mL (≈ 6.37 µM) | 11.3 mm | 11.5 mm | 16 µg/mL (≈ 25.5 µM) | 14.2 mm | 2 µg/mL (≈ 3.19 µM) | 14.8 mm | 13.4 mm | 1 µg/mL (≈ 1.59 µM) | 11.9 mm | 9.96 mm | 12.2 mm
4 | C=C[C@]1(C)C[C@@H](OC(=O)CSCCN(CC)CC)[C@]2(C)[C@H](C)CC[C@]3(CCC(=O)[C@H]32)[C@@H](C)[C@@H]1O [TIAMULIN] | 0.5 µg/mL (≈ 1.01 µM) | 14.6 mm | 15.8 mm | 16 µg/mL (≈ 32.4 µM) | 15.6 mm | 2 µg/mL (≈ 4.05 µM) | 17.2 mm | 16.1 mm | 0.5 µg/mL (≈ 1.01 µM) | 13.9 mm | 13.6 mm | 16.9 mm
5 | C=C[C@]1(C)C[C@@H](OC(=O)CSc2nnc(NC(=O)c3ccc(N)cc3)s2)[C@]2(C)[C@H](C)CC[C@]3(CCC(=O)[C@H]32)[C@@H](C)[C@@H]1O | 2 µg/mL (≈ 3.26 µM) | 12.3 mm | 12.2 mm | 16 µg/mL (≈ 26.1 µM) | 14.8 mm | 1 µg/mL (≈ 1.63 µM) | 13.2 mm | 14 mm | 2 µg/mL (≈ 3.26 µM) | 12.1 mm | 10.7 mm | 11.4 mm
6 | C=C[C@]1(C)C[C@@H](OC(=O)CSc2nnc(NC(=O)c3ccc(Cl)cc3)s2)[C@]2(C)[C@H](C)CC[C@]3(CCC(=O)[C@H]32)[C@@H](C)[C@@H]1O | 4 µg/mL (≈ 6.33 µM) | 11.4 mm | 10 mm | ≥ 64 µg/mL | 14.1 mm | 4 µg/mL (≈ 6.33 µM) | 13.7 mm | 13.4 mm | 4 µg/mL (≈ 6.33 µM) | 11.3 mm | 0 mm | 11.9 mm
7 | CC[C@]1(C)C[C@@H](OC(=O)CSc2nnc(N)[nH]2)[C@]2(C)[C@H](C)CC[C@]3(CCC(=O)[C@H]32)[C@@H](C)[C@@H]1O [AZAMULIN] | 0.125 µg/mL (≈ 0.261 µM) | 17.2 mm | 17.2 mm | 4 µg/mL (≈ 8.36 µM) | 17 mm | 0.5 µg/mL (≈ 1.04 µM) | 18 mm | 18.9 mm | 0.5 µg/mL (≈ 1.04 µM) | 15.4 mm | 16 mm | 16.5 mm
